Test results taken from ChEMBL document CHEMBL4038333, “Nonacidic Farnesoid X Receptor Modulators” (J Med Chem, 2017).
In brackets after ≈: the same amount, converted by molar mass. Activity calls are given as the source filed them. No cut-off for these calls is given here.

What was measured:
[1] = biological target: T1, Bile acid receptor (Homo sapiens) (UniProt Q96RI1); experiment: Transactivation of human FXR expressed in human HeLa cells co-expressing BSEP at 3 uM after 24 hrs by dual-glo luciferase reporter gene assay relative to GW4064; type: cell-based
T1 sequence (whole entry): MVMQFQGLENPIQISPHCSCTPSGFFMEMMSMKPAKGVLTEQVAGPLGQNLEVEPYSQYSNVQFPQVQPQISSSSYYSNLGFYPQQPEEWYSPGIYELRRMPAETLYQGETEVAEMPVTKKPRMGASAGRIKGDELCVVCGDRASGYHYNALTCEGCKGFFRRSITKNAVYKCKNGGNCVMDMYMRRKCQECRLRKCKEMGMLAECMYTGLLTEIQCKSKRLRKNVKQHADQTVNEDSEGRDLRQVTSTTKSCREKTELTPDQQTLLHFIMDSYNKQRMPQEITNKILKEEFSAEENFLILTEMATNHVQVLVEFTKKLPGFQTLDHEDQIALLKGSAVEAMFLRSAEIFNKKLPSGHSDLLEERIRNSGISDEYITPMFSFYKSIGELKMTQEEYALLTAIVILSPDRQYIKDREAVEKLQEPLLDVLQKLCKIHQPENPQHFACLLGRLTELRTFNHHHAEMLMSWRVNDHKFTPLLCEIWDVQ
Summary of the method: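 Full-length FXR reporter gene assay with constitutively expressed hFXR and hRXR, plus renilla luciferase for normalization and toxicity control. Maximum relative activation is expressed against the reference agonist at 3 µM, set as 100%.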

Bile acid receptor = biological target: T2, Bile acid receptor (Homo sapiens, UniProt Q96RI1); experiment: Binding affinity to FXR (unknown origin) ligand binding domain by ITC assay
T2 sequence (Q96RI1 whole entry): T1 sequence (whole entry)

[2] = Aqueous solubility of compound; type: physicochemical; settings: buffer
HepG2 = experiment: Cytotoxicity against human HepG2 cells up to 100 uM after 48 hrs by WST-1 assay; type: cell-based; settings: hepg2, 48 h
[3] = Half life in human HepG2 cells by HPLC analysis; type: ADME, cell-based
[4] = Metabolic stability in human HepG2 cells assessed as compound remaining after 24 hrs by HPLC analysis; type: ADME, cell-based; settings: read-out: Stability
[5] = biological target: Retinoic acid receptor gamma (Homo sapiens) (UniProt P13631); experiment: Transactivation of GAL4-tagged human RARgamma isoform 1 ligand binding domain (179 to 454 residues) expressed in HEK293T cells at 1 uM after 12 to 14 hrs by dual-glo luciferase reporter gene assay; type: cell-based; settings: HEK-293T
Summary of the method: (§1)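 Run as a selectivity screen against each listed receptor (14 nuclear receptors plus TGR5), in both agonist and antagonist modes. Test concentration was 1 µM, with n = 3.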

[6] = biological target: Retinoic acid receptor beta (Homo sapiens) (UniProt P10826); experiment: Transactivation of GAL4-tagged human RARbeta1 ligand binding domain (177 to 455 residues) expressed in HEK293T cells at 1 uM after 12 to 14 hrs by dual-glo luciferase reporter gene assay; type: cell-based; settings: HEK-293T; summary of the method: as §1
[7] = biological target: Retinoic acid receptor alpha (Homo sapiens) (UniProt P10276); experiment: Transactivation of GAL4-tagged human RARalpha1 ligand binding domain (177 to 462 residues) expressed in HEK293T cells at 1 uM after 12 to 14 hrs by dual-glo luciferase reporter gene assay; type: cell-based; settings: HEK-293T; summary of the method: as §1
[8] = biological target: Retinoic acid receptor RXR-beta (Homo sapiens) (UniProt P28702); experiment: Transactivation of GAL4-tagged human RXRbeta isoform 1 ligand binding domain (294 to 533 residues) expressed in HEK293T cells at 1 uM after 12 to 14 hrs by dual-glo luciferase reporter gene assay; type: cell-based; settings: HEK-293T; summary of the method: as §1
[9] = biological target: Oxysterols receptor LXR-alpha (Homo sapiens) (UniProt Q13133); experiment: Transactivation of GAL4-tagged human LXRalpha ligand binding domain expressed in HEK293T cells at 1 uM after 12 to 14 hrs by dual-glo luciferase reporter gene assay; type: cell-based; settings: HEK-293T; summary of the method: as §1
[10] = biological target: Peroxisome proliferator-activated receptor gamma (Homo sapiens) (UniProt P37231); experiment: Transactivation of GAL4-tagged human PPARgamma ligand binding domain expressed in HEK293T cells at 1 uM after 12 to 14 hrs by dual-glo luciferase reporter gene assay; type: cell-based; settings: HEK-293T; summary of the method: as §1
[11] = biological target: Peroxisome proliferator-activated receptor alpha (Homo sapiens) (UniProt Q07869); experiment: Transactivation of GAL4-tagged human PPARalpha ligand binding domain expressed in HEK293T cells at 1 uM after 12 to 14 hrs by dual-glo luciferase reporter gene assay; type: cell-based; settings: HEK-293T; summary of the method: as §1
[12] = biological target: Nuclear receptor subfamily 1 group I member 3 (Homo sapiens, UniProt Q14994); experiment: Antagonist activity at GAL4-tagged human CAR isoform 6 ligand binding domain (48 to 324 residues) expressed in HEK293T cells at 1 uM after 12 to 14 hrs by dual-glo luciferase reporter gene assay; type: cell-based; settings: hek-293t; summary of the method: as §1
[13] = biological target: Vitamin D3 receptor (Homo sapiens) (UniProt P11473); experiment: Antagonist activity at GAL4-tagged human VDR isoform 1 ligand binding domain (119 to 427 residues) expressed in HEK293T cells at 1 uM after 12 to 14 hrs by dual-glo luciferase reporter gene assay; type: cell-based; settings: HEK-293T; summary of the method: as §1
[14] = biological target: Retinoic acid receptor gamma (Homo sapiens) (UniProt P13631); experiment: Antagonist activity at GAL4-tagged human RARgamma isoform 1 ligand binding domain (179 to 454 residues) expressed in HEK293T cells at 1 uM after 12 to 14 hrs by dual-glo luciferase reporter gene assay; type: cell-based; settings: HEK-293T; summary of the method: as §1
[15] = biological target: Retinoic acid receptor RXR-gamma (Homo sapiens) (UniProt P48443); experiment: Antagonist activity at GAL4-tagged human RXRgamma ligand binding domain (229 to 463 residues) expressed in HEK293T cells at 1 uM after 12 to 14 hrs by dual-glo luciferase reporter gene assay; type: cell-based; settings: HEK-293T; summary of the method: as §1
[16] = biological target: Oxysterols receptor LXR-alpha (Homo sapiens) (UniProt Q13133); experiment: Antagonist activity at GAL4-tagged human LXRalpha ligand binding domain expressed in HEK293T cells at 1 uM after 12 to 14 hrs by dual-glo luciferase reporter gene assay; type: cell-based; settings: HEK-293T; summary of the method: as §1
[17] = biological target: Peroxisome proliferator-activated receptor gamma (Homo sapiens) (UniProt P37231); experiment: Antagonist activity at GAL4-tagged human PPARgamma ligand binding domain expressed in HEK293T cells at 1 uM after 12 to 14 hrs by dual-glo luciferase reporter gene assay; type: cell-based; settings: HEK-293T; summary of the method: as §1
HeLa [18] = experiment: Selectivity ratio for human FXR expressed in human HeLa cells co-expressing BSEP over TGR5 (unknown origin) expressed in HEK293T cells; type: cell-based
HeLa [19] = experiment: Selectivity ratio for human FXR expressed in human HeLa cells co-expressing BSEP over GAL4-tagged human CAR isoform 6 ligand binding domain (48 to 324 residues) expressed in HEK293T cells; type: cell-based
HeLa [20] = experiment: Selectivity ratio for human FXR expressed in human HeLa cells co-expressing BSEP over GAL4-tagged human RARalpha1 ligand binding domain (177 to 462 residues) expressed in HEK293T cells; type: cell-based
HeLa [21] = experiment: Selectivity ratio for human FXR expressed in human HeLa cells co-expressing BSEP over GAL4-tagged human RXRbeta isoform 1 ligand binding domain (294 to 533 residues) expressed in HEK293T cells; type: cell-based
HeLa [22] = experiment: Selectivity ratio for human FXR expressed in human HeLa cells co-expressing BSEP over GAL4-tagged human RXRalpha ligand binding domain (225 to 462 residues) expressed in HEK293T cells; type: cell-based
HeLa [23] = experiment: Selectivity ratio for human FXR expressed in human HeLa cells co-expressing BSEP over GAL4-tagged human LXRalpha ligand binding domain expressed in HEK293T cells; type: cell-based
HeLa [24] = experiment: Selectivity ratio for human FXR expressed in human HeLa cells co-expressing BSEP over GAL4-tagged human PPARalpha ligand binding domain expressed in HEK293T cells; type: cell-based

Oxysterols receptor LXR-alpha (Homo sapiens), sequence (Q13133 whole entry, the tested form may be a part): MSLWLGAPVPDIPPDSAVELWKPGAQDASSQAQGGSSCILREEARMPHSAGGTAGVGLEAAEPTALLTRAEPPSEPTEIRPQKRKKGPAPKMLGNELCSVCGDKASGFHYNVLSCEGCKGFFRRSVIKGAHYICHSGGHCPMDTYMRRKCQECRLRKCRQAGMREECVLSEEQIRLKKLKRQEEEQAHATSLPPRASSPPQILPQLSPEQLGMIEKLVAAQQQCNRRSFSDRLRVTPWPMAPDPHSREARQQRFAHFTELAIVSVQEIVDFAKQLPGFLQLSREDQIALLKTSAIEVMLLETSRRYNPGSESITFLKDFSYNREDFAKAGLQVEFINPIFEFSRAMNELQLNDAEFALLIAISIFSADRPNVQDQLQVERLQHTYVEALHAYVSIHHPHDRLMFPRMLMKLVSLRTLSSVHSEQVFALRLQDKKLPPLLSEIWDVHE
Retinoic acid receptor gamma (Homo sapiens), sequence (P13631 whole entry, the tested form may be a part, canonical isoform): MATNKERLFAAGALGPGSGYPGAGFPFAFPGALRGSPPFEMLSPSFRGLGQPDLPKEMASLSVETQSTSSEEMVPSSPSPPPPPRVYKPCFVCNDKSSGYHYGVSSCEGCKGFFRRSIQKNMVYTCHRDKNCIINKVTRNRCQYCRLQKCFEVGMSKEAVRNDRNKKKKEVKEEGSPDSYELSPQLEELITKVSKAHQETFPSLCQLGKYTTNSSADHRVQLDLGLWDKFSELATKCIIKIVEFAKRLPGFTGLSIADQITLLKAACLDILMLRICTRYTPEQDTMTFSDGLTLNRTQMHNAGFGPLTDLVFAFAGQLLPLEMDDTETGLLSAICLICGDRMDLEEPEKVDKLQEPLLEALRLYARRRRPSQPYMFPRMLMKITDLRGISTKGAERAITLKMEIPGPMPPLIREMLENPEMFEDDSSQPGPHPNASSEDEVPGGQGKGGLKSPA
Peroxisome proliferator-activated receptor gamma (Homo sapiens), sequence (P37231 whole entry, the tested form may be a part): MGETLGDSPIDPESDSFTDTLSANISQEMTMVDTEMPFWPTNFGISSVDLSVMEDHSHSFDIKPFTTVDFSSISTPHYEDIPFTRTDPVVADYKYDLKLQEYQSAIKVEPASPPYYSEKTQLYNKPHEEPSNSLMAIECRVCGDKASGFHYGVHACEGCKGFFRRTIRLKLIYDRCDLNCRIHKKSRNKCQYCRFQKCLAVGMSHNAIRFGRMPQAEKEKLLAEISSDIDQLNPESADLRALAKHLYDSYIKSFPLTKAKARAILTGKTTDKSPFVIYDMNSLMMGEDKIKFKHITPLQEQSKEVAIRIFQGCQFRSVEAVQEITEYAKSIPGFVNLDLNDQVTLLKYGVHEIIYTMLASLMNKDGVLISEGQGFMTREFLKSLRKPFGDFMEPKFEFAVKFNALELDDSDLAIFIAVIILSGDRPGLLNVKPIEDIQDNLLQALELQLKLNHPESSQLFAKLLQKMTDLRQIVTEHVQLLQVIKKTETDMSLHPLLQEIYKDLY
Retinoic acid receptor beta (Homo sapiens), sequence (P10826 whole entry, the tested form may be a part): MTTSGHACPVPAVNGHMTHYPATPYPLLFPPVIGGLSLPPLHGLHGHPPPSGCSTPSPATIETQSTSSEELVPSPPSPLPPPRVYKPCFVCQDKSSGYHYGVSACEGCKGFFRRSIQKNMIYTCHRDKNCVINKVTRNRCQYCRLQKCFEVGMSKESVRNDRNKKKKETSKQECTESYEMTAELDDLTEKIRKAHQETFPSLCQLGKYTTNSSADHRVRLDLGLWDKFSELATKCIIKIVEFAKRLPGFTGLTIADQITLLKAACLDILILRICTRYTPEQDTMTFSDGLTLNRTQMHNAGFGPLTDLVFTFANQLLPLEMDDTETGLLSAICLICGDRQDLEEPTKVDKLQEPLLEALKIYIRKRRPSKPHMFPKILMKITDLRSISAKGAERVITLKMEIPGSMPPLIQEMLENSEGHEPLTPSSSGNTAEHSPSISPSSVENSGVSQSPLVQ
Peroxisome proliferator-activated receptor alpha (Homo sapiens), sequence (Q07869 whole entry, the tested form may be a part, canonical isoform): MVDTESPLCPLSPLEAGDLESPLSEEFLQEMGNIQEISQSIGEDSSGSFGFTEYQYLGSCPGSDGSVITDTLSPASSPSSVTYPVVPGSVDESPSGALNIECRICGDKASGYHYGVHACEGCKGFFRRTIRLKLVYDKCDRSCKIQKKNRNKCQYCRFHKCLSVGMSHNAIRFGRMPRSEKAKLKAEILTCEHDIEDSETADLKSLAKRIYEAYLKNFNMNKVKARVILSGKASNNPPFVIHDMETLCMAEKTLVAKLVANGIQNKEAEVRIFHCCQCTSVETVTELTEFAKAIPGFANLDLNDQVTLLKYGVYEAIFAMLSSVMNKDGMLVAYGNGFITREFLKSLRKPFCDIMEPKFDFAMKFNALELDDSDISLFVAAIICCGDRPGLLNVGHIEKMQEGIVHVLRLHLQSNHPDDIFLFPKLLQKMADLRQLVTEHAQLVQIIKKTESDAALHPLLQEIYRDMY
Retinoic acid receptor RXR-beta (Homo sapiens), sequence (P28702 whole entry, the tested form may be a part, canonical isoform): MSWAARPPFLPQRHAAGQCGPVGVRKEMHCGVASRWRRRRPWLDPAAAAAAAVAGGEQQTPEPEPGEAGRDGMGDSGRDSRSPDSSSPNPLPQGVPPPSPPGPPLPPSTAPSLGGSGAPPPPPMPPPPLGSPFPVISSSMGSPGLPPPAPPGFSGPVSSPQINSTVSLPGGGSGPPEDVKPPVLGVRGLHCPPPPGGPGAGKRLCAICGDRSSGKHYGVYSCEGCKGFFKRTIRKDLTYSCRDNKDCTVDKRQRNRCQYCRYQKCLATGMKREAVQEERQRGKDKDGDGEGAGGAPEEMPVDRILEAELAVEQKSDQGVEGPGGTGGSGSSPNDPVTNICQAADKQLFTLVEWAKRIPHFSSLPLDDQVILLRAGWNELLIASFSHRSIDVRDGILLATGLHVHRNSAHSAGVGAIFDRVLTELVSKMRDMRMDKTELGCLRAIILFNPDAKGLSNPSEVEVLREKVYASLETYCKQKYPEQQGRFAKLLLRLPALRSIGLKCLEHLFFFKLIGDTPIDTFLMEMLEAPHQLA
Retinoic acid receptor RXR-gamma (Homo sapiens), sequence (P48443 whole entry, the tested form may be a part): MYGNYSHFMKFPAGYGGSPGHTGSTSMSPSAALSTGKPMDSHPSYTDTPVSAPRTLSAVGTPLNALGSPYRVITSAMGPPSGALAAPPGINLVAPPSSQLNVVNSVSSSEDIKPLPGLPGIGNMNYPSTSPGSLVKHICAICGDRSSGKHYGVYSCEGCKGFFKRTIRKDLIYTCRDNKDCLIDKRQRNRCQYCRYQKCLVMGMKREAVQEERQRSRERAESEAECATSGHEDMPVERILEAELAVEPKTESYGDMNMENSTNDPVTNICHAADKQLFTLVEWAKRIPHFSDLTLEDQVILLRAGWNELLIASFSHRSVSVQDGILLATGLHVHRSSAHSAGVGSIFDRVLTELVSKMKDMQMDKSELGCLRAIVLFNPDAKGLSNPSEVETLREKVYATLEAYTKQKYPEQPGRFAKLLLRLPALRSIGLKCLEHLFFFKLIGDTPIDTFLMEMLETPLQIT
Nuclear receptor subfamily 1 group I member 3, sequence (Q14994 whole entry, the tested form may be a part, canonical isoform): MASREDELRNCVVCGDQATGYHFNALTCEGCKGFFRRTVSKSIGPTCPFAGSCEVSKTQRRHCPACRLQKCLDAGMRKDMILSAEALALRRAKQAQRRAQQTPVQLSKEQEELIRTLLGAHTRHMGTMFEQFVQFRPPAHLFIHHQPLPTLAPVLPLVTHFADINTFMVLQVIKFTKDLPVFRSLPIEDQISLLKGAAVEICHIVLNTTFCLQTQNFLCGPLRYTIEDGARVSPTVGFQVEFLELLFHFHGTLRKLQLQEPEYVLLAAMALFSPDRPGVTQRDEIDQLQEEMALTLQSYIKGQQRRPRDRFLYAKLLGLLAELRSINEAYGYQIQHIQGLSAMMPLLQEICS
Vitamin D3 receptor (Homo sapiens), sequence (P11473 whole entry, the tested form may be a part, canonical isoform): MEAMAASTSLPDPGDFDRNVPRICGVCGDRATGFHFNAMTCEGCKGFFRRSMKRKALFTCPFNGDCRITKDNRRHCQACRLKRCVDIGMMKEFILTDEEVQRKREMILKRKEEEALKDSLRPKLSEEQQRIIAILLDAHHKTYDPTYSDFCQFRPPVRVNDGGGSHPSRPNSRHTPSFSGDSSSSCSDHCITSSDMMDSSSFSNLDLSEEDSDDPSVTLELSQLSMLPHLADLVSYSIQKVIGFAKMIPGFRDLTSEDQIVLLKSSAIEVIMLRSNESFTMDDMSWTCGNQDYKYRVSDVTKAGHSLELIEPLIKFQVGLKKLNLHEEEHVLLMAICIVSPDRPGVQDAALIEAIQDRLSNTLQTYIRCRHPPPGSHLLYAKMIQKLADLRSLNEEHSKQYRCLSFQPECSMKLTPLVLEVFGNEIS
Retinoic acid receptor alpha (Homo sapiens), sequence (P10276 whole entry, the tested form may be a part, canonical isoform): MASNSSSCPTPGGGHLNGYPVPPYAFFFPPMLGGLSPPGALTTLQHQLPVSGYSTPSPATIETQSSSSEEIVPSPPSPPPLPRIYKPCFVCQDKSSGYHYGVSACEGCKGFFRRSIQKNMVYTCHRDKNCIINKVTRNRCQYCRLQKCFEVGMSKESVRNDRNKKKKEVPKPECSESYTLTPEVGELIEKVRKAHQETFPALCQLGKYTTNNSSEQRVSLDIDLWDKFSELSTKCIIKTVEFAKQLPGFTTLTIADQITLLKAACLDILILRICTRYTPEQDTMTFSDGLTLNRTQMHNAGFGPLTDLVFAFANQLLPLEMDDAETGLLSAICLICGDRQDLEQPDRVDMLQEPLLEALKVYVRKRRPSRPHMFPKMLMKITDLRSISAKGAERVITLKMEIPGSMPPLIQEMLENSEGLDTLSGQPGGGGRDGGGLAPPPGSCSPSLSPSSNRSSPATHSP

Work on COc1ccc(CNc2c(-c3cc(Cl)ccn3)nc3ccc(Cl)cn23)cc1 yielded a max activation [1] of 23%, a Kd (Bile acid receptor) of 37 nM and a solubility [2] of 0.0637 µg/mL (≈ 0.16 µM). The Activity (HepG2) was “Non-Toxic”, the half-life [3] was 1.5 to 2 h and the remaining at 24 h [4] was 12%. For the same compound, the Activity [5] was “inactive”, the Activity [6] was “inactive” and the Activity [7] was “inactive”. The Activity [8] was “inactive”, the Activity [9] was “inactive” and the Activity [10] was “inactive”. The Activity [11] was “inactive”, the “inhibition (INH)” value [12] was “Not Active” and the inhibition [13] was “inactive”. For the same compound, the inhibition [14] was “inactive”, the inhibition [15] was “inactive” and the inhibition [16] was “inactive”. For the same compound, the inhibition [17] was “inactive”, the Selectivity ratio (HeLa [18]) was 3000 and the Selectivity ratio (HeLa [19]) was 3000. It also gave a Selectivity ratio (HeLa [20]) of 3000, a Selectivity ratio (HeLa [21]) of 3000 and a Selectivity ratio (HeLa [22]) of 3000. It also gave a Selectivity ratio (HeLa [23]) of 3000 and a Selectivity ratio (HeLa [24]) of 3000.
